Active and inactive are the calls of the source. No cut-off for these calls is given here.
Key:
[1] = tested on: HMEC; assay: Selectivity ratio of IC50 for human HMEC cells to IC50 for HL60 cells
[2] = tested on: HMEC; assay: Selectivity ratio of IC50 for human HMEC cells to IC50 for A549 cells
[3] = tested on: HL-60; assay: Induction of apoptosis in human HL60 cells assessed as DNA ladder formation at 2.5 to 10 uM using Annexin-V/PI double-staining by flow cytometric analysis; type: functional, cell-based; conditions: TDE = time-dependent effect
In short: (§1)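 HL60 cells were treated with 2.5, 5.0, 7.5 or 10.0 μM for 24 h for DNA ladder analysis, representative of three experiments. Apoptotic fractions were measured after 2.5–10 μM for 24 h, or 10 μM over a time course, by Annexin/PI staining and flow cytometry (early plus late apoptotic cells), as mean ± SD of three experiments.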

[4] = tested on: HCT-116; assay: Induction of apoptosis in human HCT116 cells assessed as accumulation at G2/M phase at 5 uM after 24 hrs using PI staining based flow cytometric analysis (reference value: 24.23%)
[5] = tested on: HCT-116; assay: Induction of apoptosis in human HCT116 cells assessed as accumulation at S phase at 5 uM after 24 hrs using PI staining based flow cytometric analysis (reference value: 27%)
[6] = tested on: HL-60; assay: Induction of apoptosis in human HL60 cells assessed as Bid cleavage at 2.5 to 10 uM after 24 hrs by Western blotting; type: functional, cell-based
In short: (§2)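 Cells (2×10^5/mL) were exposed to 2.5–10 μM for 24 h, then whole-cell lysates were made. Pro-/cleaved caspase-3, caspase-8, pro-/cleaved caspase-9, PARP (116 kDa full length, 85 kDa fragment) and Bid were probed by Western blot with ECL detection.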

[7] = molecular target: DNA topoisomerase 2-alpha (Homo sapiens) (UniProt P11388); assay: Induction of human topoisomerase 2alpha-mediated prestrand-passage DNA cleavage after 6 mins by agarose gel electrophoresis
DNA topoisomerase 2-alpha (Homo sapiens), sequence (P11388 whole entry): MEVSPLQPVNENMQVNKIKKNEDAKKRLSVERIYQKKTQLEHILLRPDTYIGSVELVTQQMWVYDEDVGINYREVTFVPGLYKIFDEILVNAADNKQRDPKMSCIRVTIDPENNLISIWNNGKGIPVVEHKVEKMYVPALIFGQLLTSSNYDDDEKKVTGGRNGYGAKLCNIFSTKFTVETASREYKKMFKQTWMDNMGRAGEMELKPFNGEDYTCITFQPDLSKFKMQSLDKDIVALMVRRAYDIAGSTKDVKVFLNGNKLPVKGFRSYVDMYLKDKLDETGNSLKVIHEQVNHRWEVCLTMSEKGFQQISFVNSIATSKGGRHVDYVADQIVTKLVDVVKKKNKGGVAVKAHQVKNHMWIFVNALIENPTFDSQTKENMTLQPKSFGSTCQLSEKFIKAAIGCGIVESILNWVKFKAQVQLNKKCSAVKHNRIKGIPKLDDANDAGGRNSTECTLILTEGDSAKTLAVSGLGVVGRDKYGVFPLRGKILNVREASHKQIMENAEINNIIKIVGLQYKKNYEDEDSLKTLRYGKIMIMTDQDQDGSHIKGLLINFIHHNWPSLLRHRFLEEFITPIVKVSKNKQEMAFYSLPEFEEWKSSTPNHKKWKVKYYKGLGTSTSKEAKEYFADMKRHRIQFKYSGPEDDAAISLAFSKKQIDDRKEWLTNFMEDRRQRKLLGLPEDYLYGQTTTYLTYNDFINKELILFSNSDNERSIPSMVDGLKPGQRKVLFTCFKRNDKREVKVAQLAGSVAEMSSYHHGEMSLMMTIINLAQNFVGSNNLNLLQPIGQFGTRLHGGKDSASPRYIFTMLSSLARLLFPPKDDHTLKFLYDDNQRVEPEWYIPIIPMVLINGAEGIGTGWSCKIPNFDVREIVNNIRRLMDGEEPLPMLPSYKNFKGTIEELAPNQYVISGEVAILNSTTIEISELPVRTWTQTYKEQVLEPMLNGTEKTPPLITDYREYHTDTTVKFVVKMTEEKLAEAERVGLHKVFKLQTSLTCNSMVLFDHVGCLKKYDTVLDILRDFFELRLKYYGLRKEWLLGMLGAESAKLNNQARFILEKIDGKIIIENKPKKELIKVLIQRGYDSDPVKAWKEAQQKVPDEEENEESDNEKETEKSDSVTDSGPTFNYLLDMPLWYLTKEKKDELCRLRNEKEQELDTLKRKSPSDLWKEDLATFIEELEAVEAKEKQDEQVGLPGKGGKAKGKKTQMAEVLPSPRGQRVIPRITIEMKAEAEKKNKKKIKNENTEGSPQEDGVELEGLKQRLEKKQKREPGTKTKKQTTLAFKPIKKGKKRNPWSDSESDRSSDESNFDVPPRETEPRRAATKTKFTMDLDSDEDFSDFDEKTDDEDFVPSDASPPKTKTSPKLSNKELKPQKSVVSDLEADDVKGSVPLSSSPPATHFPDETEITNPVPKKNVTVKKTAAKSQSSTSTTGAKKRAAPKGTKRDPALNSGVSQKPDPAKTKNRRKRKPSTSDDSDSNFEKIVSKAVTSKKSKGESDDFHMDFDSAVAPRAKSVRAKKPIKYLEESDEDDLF
In short: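 Supercoiled pBR322 (0.25 μg) was incubated with 6 units of topo II in cleavage buffer containing 5 mM MgCl2 at 37 °C for 6 min; the post-strand-passage reactions also received 1 mM APPNHP. Reactions were stopped with SDS and proteinase K, digested at 50 °C for 30 min, heated to 70 °C, and run on 1% agarose gels.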

[8] = tested on: HMEC; assay: Selectivity ratio of IC50 for human HMEC cells to IC50 for Rh30 cells
[9] = tested on: HMEC; assay: Selectivity ratio of IC50 for human HMEC cells to IC50 for KB cells
[10] = molecular target: DNA topoisomerase 2-alpha (Homo sapiens) (UniProt P11388); assay: Inhibition of human topoisomerase 2alpha-mediated unwinding of linearized pBR322 assessed as DNA intercalation at 8 to 200 uM
In short: (§3)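 Unwinding (intercalation) test: EcoRI-linearized pBR322 (0.1 μg) incubated with compound and 2 units T4 DNA ligase in ligase buffer at 22 °C for 30 min. Stopped at 60 °C for 10 min, compound removed by phenol extraction, ligation products resolved on agarose gel.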

[11] = tested on: HCT-116; assay: Induction of apoptosis in human HCT116 cells assessed as accumulation at G0/G1 phase at 5 uM after 24 hrs using PI staining based flow cytometric analysis (reference value: 48.77%)
[12] = molecular target: DNA topoisomerase 2-alpha (Homo sapiens) (UniProt P11388); assay: Inhibition of human topoisomerase 2alpha-mediated prestrand-passage DNA religation after 6 mins by agarose gel electrophoresis
In short: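 Topo II (6 units) with 0.25 μg supercoiled pBR322 in cleavage buffer with 5 mM CaCl2; equilibrium at 37 °C for 6 min. Compound added just before religation. Cleavage complex trapped with EDTA, NaCl added to block recleavage, samples put on ice. Religation started with cold MgCl2 (8.5 mM final), stopped with SDS, then 1% agarose electrophoresis.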

[13] = tested on: KB; assay: Drug resistance index, ratio of IC50 for vincristine-resistant human KB cells to IC50 for human KB cells; type: functional
[14] = tested on: HL-60; assay: Induction of apoptosis in human HL60 cells assessed as DNA ladder formation at 2.5 to 10 uM after 24 hrs using Annexin-V/PI double-staining by flow cytometric analysis; type: functional; in short: as §1
[15] = tested on: KB; assay: Cytotoxicity against vincristine-resistant human KB cells over expressing P-glycoprotein after 72 hrs by SRB assay; type: functional, cell-based
In short: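 Adherent human tumour lines were seeded and exposed in triplicate to graded compound concentrations at 37 °C for 72 h. Growth was read by sulforhodamine B staining. IC50 (50% growth inhibition) was obtained by the Logit method from at least three independent experiments and reported as mean ± SD.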

[16] = tested on: HL-60; assay: Induction of apoptosis in human HL60 cells assessed as DNA ladder formation at 10 uM after 1.5 to 24 hrs using Annexin-V/PI double-staining by flow cytometric analysis; type: functional, cell-based; in short: as §1
[17] = molecular target: DNA topoisomerase 2-alpha (Homo sapiens) (UniProt P11388); assay: Inhibition of human topoisomerase 2alpha-mediated unwinding of linearized pBR322 assessed as DNA intercalation at 2 to 50 uM; in short: as §3
[18] = tested on: HL-60; assay: Cytotoxicity against human HL60 cells after 72 hrs by MTT assay; type: functional, cell-based; conditions: HL-60, 72 h
In short: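 Cells were treated in triplicate with graded concentrations for 72 h at 37 °C and read by MTT. IC50 is the concentration giving 50% growth inhibition, derived by the Logit method from at least three independent experiments and given as mean ± SD.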

[19] = tested on: HMEC; assay: Selectivity ratio of IC50 for human HMEC cells to IC50 for BxPC3 cells
[20] = molecular target: DNA topoisomerase 2-alpha (Homo sapiens) (UniProt P11388); assay: Inhibition of human topoisomerase 2alpha-mediated relaxation of supercoiled pBR322 DNA after 30 mins by agarose gel electrophoresis
In short: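 Supercoiled pBR322 (0.25 μg) incubated with 0.75 unit topo IIα at 37 °C for 30 min. SDS stop. Supercoiled and relaxed forms resolved on 1% agarose/TAE, ethidium bromide stain.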

[21] = tested on: HL-60; assay: Induction of apoptosis in human HL60 cells assessed as activation of caspase 9 at 10 uM after 24 hrs by Western blotting preincubated for 2 hrs with 20 uM caspase 9 inhibitor Z-LEHD-FMK; type: functional, cell-based
In short: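 HL60 cells were pretreated with 20 μM Z-IETD-FMK, Z-LEHD-FMK or Z-VAD-FMK, then cultured with 10 μM compound for 24 h. Cleaved PARP and caspases were probed by Western blot. Three independent experiments were run.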

[22] = tested on: HMEC; assay: Selectivity ratio of IC50 for human HMEC cells to IC50 for MKN45 cells
[23] = tested on: HCT-116; assay: Induction of apoptosis in human HCT116 cells assessed as increase in cleaved PARP levels after 24 hrs by Western blotting; type: functional, cell-based; in short: as §2

For `COC1O[C@H](C)[C@@H](C)c2c(C)c3c(c(O)c21)[C@@H]1O[C@H](C)[C@@H](C)c2c(C)c(O)c([C@H]4O[C@H](C)[C@@H](C)c5c(C)c(O)cc(O)c54)c(c21)O3` (stereo partly drawn) [TRICITRINOL B], the “Ratio IC50” value [1] was 2, the “Ratio IC50” value [2] was 2 and the Activity [3] was “tde”. The Activity [4] was 42.06%, the Activity [5] was 20.42% and the Activity [6] was “Active”. The Activity [7] was “Dose-dependent effect”, the “Ratio IC50” value [8] was 2 and the “Ratio IC50” value [9] was 2. For the same compound, the inhibition [10] was “Active”, the Activity [11] was 37.52% and the inhibition [12] was “Dose-dependent effect”. For the same compound, the “Ratio IC50” value [13] was 0.94, the Activity [14] was 10% and the IC50 [15] was 4.6 µM. For the same compound, the Activity [16] was “Active”, the inhibition [17] was “Active” and the IC50 [18] was 3.2 µM. The “Ratio IC50” value [19] was 2, the inhibition [20] was “Dose-dependent effect” and the Activity [21] was “Active”. The “Ratio IC50” value [22] was 2 and the Activity [23] was “Dose-dependent effect”.

From ChEMBL document CHEMBL1821706, “Unprecedented citrinin trimer tricitinol B functions as a novel topoisomerase IIα inhibitor” (J Med Chem, 2011)
